# Assay results as given in ChEMBL document CHEMBL3244340, “Antineoplastic agents. 1. Synthesis and antineoplastic activities of chloroethyl- and methylnitrosourea analogues of thymidine” (J Med Chem, 1978).
# pEC50: −log10 of the molar value.
# Legend:
# [1] = tested on: L1210; assay: Cytotoxicity against mouse L1210 cells after 72 hrs by coulter counter analysis; type: functional; conditions: L1210, 72 h, read-out: ED50 (the source's name)
# Method in brief: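 Murine L1210 leukemia cells grown in suspension in Fischer's medium with 10% horse serum, 37 °C. Cells exposed to nitrosoureas for 72 h, then counted by Coulter counter, two independent samples in duplicate per concentration. ED50 (concentration inhibiting growth by 50%) estimated from dose-response curves pooled from at least three separate experiments.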
# [2] = Alkylating activity of the compound relative to 1,3-bis-(2-chloroethyl)-1-nitrosourea; type: physicochemical
# [3] = Carbamoylating activity of the compound at 5 umol by liquid scintillation spectrometry in presence of [14C]-lysine relative to 1,3-bis-(2-chloroethyl)-1-nitrosourea; type: physicochemical
Structure (SMILES),pEC50 [1],fold change (FC) [2],fold change (FC) [3]
Cc1cn([C@H]2C[C@H](NC(=O)N(C)N=O)[C@@H](CO)O2)c(=O)[nH]c1=O,6.00,0.05,0.9
Cc1cn([C@H]2C[C@H](NC(=O)N(CCCl)N=O)[C@@H](CO)O2)c(=O)[nH]c1=O,5.82,2.1,0.9
O=NN(CCCl)C(=O)NCCCl [CARMUSTINE],5.40,–,–
Cc1cn([C@H]2C[C@H](O)[C@@H](CN(N=O)C(=O)NCCCl)O2)c(=O)[nH]c1=O,5.38,0.06,1.6
Cc1cn([C@H]2C[C@H](O)[C@@H](CNC(=O)N(CCCl)N=O)O2)c(=O)[nH]c1=O,5.18,0.47,1.6
Cc1cn([C@H]2C[C@H](O)[C@@H](CNC(=O)N(C)N=O)O2)c(=O)[nH]c1=O,4.02,0.05,1
